GalR3 antagonist: human GalR3 antagonism | inhibition, % at 3 µM | AID 651719 | 360,000 compounds, 0.44% hits | HEK293 GalR3-CNG cAMP membrane potential fluorescence; galR3 body fused to GalR1 C-terminus | O60755;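 active = inhibition above the screen-wide average plus 3 SD, cut at about 13% in these data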;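 also: forskolin and galanin both at EC90 stimulate the cells; cAMP rise reported by CNG channel membrane potential dye signal; 0% = forskolin plus galanin with DMSO and 100% = forskolin alone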
CHT block: inhibitors of human choline transporter CHT; Q9GZV3; CHT-expressing cells, membrane potential dye, choline response; stronger effect = lower value; B-score at 10 µM; 310,000 compounds, 0.86% hits;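 active = B-score over 3 SD under the library average, and starting fluorescence ratio not unusually high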;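 also: choline stimulus applied at its EC90 after an EC20 pre-addition; B-score computed on integrated fluorescence ratio after choline addition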
NR2E3 ag-1: human photoreceptor-specific nuclear receptor agonism; inhibition of corepressor binding, % at 3.98 µM; CHO-S Gal4-NCOR/VP16-NR2E3 two-hybrid, luciferase; AID 602229; 360,000 compounds, 0.35% hits; Q9Y5X4;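 active = inhibition above the mean of all tested compounds plus 3 SD, cut at about 70% in these data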;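 also: 0% = DMSO with NR2E3 transfected cells and 100% = cells lacking NR2E3 construct; higher means lower luciferase signal from less NR2E3 corepressor binding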
CHT allo act: allosteric activators of human choline transporter CHT; Q9GZV3; CHT-expressing cells, membrane potential dye, choline EC20; stronger effect = higher value; LV-AA mutant CHT in HEK293 cells; B-score at 10 µM; 310,000 compounds, 0.49% hits; AID 488977;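 active = initial fluorescence not abnormally high and integrated response B-score, plate-corrected, over 3 SD above library mean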
NR2E3 ag-2: agonists of human nuclear receptor NR2E3; Q9Y5X4; GST-NR2E3/biotin-RetCOR TR-FRET, 1536-well; inhibition of corepressor binding, % at 4.78 µM; 320,000 compounds, 0.12% hits; AID 2300;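 active = percent inhibition above the cutoff of mean plus 3 SD of all tested compounds, set per screening campaign, cut at about 20% in these data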;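 also: 0% = DMSO wells and 100% = biotin wells as full block of FRET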
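Material: NR2E3–RetCOR corepressor complex / Incubation: Compound–protein incubation for 5 h at 4 °C / Dosing: compound at 4.8 µM, single dose / Detection: time-resolved FRET / Benchmarks: high control biotin, low control 0.6% DMSO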
NR2F2 inh: blocks human COUP-TFII nuclear receptor; P24468; HEK293T NGFI-A luciferase reporter, luminescence; inhibition, % at 8.6 µM; 370,000 compounds, 0.7% hits; AID 686940;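 active = inhibition above a per-plate cutoff, mean inhibition of test wells between control levels plus 3 SD, cut at about 38% in these data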;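 also: cells cotransfected with COUP-TFII expression vector driving the NGFI-A reporter; 0% = median of COUP-TF2 test wells and 100% = reporter-only cells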
Target sequence (P24468 whole entry, looked up): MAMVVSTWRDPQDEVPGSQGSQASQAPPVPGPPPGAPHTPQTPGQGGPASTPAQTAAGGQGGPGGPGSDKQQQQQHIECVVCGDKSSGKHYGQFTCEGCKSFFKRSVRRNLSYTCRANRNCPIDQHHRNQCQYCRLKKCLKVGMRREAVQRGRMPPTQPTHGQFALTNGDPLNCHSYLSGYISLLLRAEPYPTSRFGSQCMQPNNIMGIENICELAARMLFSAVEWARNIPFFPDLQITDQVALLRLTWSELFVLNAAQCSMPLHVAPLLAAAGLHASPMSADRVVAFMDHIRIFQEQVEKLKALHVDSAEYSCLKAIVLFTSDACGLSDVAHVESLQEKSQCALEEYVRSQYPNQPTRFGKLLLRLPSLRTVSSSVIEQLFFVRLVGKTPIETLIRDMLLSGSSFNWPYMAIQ
CHT block conf: human CHT inhibition, confirmatory screen | shares compounds with CHT block | CHT-expressing cells, choline membrane potential dye; LV-to-AA substituted CHT, HEK293 cells | CHT activity remaining % of control (stronger effect = lower value), % at 10 µM | 2,400 compounds, 70% hits | AID 493221;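 active = choline transporter activity left, mean of duplicates at 10 µM, below buffer-only control mean minus 3 SD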;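 also: depolarization triggered by choline at its EC90 following an EC20 pre-addition; 0% = hemicholinium-3 full block and 100% = buffer-only control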
HEK293 CHT ctr: counter-screen for CHT inhibitors: effect in parental HEK293 cells; shares compounds with CHT block; membrane potential dye, choline response; active = decrease or increase beyond buffer ±3SD; membrane potential ratio readout (active if shifted either direction beyond buffer ±3SD; no single direction) at 10 µM; 2,400 compounds, 4% hits; AID 493222;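 also: parental cells lack the transporter so any hit is non-specific; ratio is peak minus trough fluorescence over baseline after EC90 choline challenge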
* hit, by the source's call; i = inactive; / = no result given. A selection: hits, their analogues and other compounds. The true share with any hit is near 2.3%.

SMILES	GalR3 antagonist	CHT block	NR2E3 ag-1	CHT allo act	NR2E3 ag-2	NR2F2 inh	CHT block conf	HEK293 CHT ctr
CCCCOC(=O)n1c(SCC(=O)N(CC)CC)nc2ccccc21	-9	-5.2*	-13	i	5	-7	i	i
CN(C)S(=O)(=O)N1CCC(Oc2ccc(C(=O)N3C[C@@H]4CCC[C@H]3C4)cc2)CC1	-3	i	26	i	1	20	/	/
O=C1CCC[C@H]2C[C@H](NCc3ccc(Br)cc3)CC[C@]23CCCN13	/	/	/	/	/	6	/	/
COc1ccccc1CCNC(=O)c1ccc(OC)c(OC2CCN(C(C)C)CC2)c1	-5	-12*	-20	i	2	7	8.6%*	i
Cc1c(/C=N\NC(=O)c2ccc([N+](=O)[O-])cc2)cnn1C	-4	-7.7*	-20	i	-2	3	i	i
CN1CCN(c2ccc([N+](=O)[O-])cc2C(=O)c2ccc(Cl)cc2)CC1	-5	-5*	-60	i	5	-6	68%*	i
O=C(NCCO)C1(C(=O)C2CC2)CC(c2ccccc2C(F)(F)F)=NO1 (stereo not given)	/	/	/	/	/	6	/	/
CC1(C)c2ssc(=S)c2-c2ccccc2N1C(=O)CSC1=NCCS1	-4	i	2	i	0	3	/	/
CC(NC(=O)c1ccc(OC2CCN(Cc3ccccn3)CC2)cc1)c1ccccc1 (stereo not given)	-8	-10*	-11	i	-1	3	-1.0%*	i
NCCCCCc1nnc(SCc2ccc(Cl)c(Cl)c2)o1	-8	-5.4*	0	i	2	-14	30%*	i
Cc1ccc(-c2nc(CN(C)Cc3ccc4nccnc4c3)c(C)o2)s1	-7	-5.2*	-3	i	2	9	i	i
Oc1c(Br)cc(Br)cc1/C=N/c1nccs1	-4	/	9	/	-4	1	/	/
CCSC(=S)c1c(C)[nH]n(-c2ccccc2)c1=O	-1	-8.8*	3	i	1	6	i	i
Cc1cc(C)n2nc(SCc3nnc(SCc4ccccc4)s3)nc2n1	-6	-6.1*	-7	i	1	1	i	i
Cc1cc(C(=O)OCCCN(C)C2CN(Cc3cn(Cc4ccccc4C(F)(F)F)nn3)S(=O)(=O)C2)no1 (stereo not given)	/	/	/	/	/	7	/	/
CCS(=O)(=O)C1=NSC2=NC(=O)/C(=C\c3ccc(OS(=O)(=O)c4ccccc4)c(OC)c3)C(=N)N21	/	-5.3*	-36	i	0	/	48%*	i
Cc1ccc[n+](CC(=O)c2ccc(Br)cc2)c1C	-11	-9.7*	-20	i	5	11	39%*	i
CCc1c(O)nc(SCc2ccccc2)n(C(C)CC)c1=O (stereo not given)	/	-5.2*	-15	i	-1	/	i	i
CC(C)CCNc1nc(-c2ccco2)c2c(c1C#N)CCCC2	6	i	-8	i	3	7	/	/
N#Cc1cc(N2CCCCC2)c([N+](=O)[O-])cc1C#N	-1	i	6	i	6	-3	/	/
C#CCNC(=O)C[C@H]1C[C@@]2(C(=O)OC)C(=C[C@H](C(C)(C)C)O[C@@H]2C)N(Cc2cccc3ccccc23)C1=O	/	/	/	/	/	-12	/	/
CC1CCN(S(=O)(=O)c2nnc(NC(=O)c3cccc(Cl)c3)s2)CC1	/	-6.6*	-7	i	3	11	i	i
CCCCCCN1CCS(=O)(=O)N(Cc2ccc(OC)cc2)C(C(=O)OC)C1 (stereo not given)	/	/	/	/	/	5	/	/

Screening data from PubChem BioAssay.
